Measurements published in ChEMBL document CHEMBL2016502, “Synthesis and fungicidal activity of tubulin polymerisation promoters. Part 2: pyridazines” (2012).
Converted amounts (≈) assume the structure as drawn. The source made the active and inactive calls. No cut-off for these calls is given here.

Tests used:
Botrytis cinerea = experiment: Antifungal activity against Botrytis cinerea infected tomato plant assessed as leaf area with disease after 2 days relative to control; assay type: functional; conditions: 48 h
Procedure, shortened: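 Tomato plants (cv. Roter Gnom, four weeks old) received a spray-chamber application of formulated compound in water. A spore suspension was sprayed on 2 days after treatment. Plants were incubated in a greenhouse at 20 °C and 95% rh. Diseased leaf area (%) was assessed 5–6 days after application, when untreated checks were adequately diseased.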

Zymoseptoria tritici = experiment: Antifungal activity against Mycosphaerella graminicola infected in wheat plant assessed as decrease in wheat leaf blotch relative to control; assay type: functional
Procedure, shortened: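 Wheat plants (cv. Riband, two weeks old) were treated in a spray chamber with formulated compound diluted in water and spray-inoculated with spores 1 day later. They were incubated for 1 day at 22/21 °C (day/night) and 95% rh, then kept in a greenhouse at 22/21 °C and 70% rh. Efficacy was scored 16–19 days after application, against diseased untreated checks.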

Alternaria solani = experiment: Antifungal activity against Alternaria solani infected in tomato plant assessed as leaf area with disease after 2 days relative to control; assay type: functional; conditions: 48 h
Procedure, shortened: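 Four-week-old tomato plants (cv. Roter Gnom) were sprayed in a chamber with formulated compound diluted in water. Plants were spray-inoculated with a spore suspension 2 days later and held in a greenhouse at 22/18 °C (day/night) and 95% rh.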

Tubulin (Sus scrofa) = Tubulin (Sus scrofa) (UniProt P02554+P02550); experiment: Induction of porcine tubulin polymerization at 0.24 to 20 ppm by spectrophotometric analysis; assay type: protein assay
Tubulin (Sus scrofa), sequence (P02550 whole entry, looked up): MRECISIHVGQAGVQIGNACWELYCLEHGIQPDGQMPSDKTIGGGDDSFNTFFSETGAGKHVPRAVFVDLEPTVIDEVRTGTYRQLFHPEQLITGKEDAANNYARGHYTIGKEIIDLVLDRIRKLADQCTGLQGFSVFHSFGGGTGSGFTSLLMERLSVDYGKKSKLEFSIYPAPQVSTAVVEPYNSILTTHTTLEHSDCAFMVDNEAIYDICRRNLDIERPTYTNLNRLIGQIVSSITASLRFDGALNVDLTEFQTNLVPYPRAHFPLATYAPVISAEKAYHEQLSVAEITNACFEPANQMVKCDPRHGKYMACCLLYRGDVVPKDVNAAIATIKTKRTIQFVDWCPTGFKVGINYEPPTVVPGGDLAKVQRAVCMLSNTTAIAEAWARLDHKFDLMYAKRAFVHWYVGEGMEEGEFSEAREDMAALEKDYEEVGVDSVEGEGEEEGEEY
Tubulin (Sus scrofa), sequence (P02554 whole entry, looked up): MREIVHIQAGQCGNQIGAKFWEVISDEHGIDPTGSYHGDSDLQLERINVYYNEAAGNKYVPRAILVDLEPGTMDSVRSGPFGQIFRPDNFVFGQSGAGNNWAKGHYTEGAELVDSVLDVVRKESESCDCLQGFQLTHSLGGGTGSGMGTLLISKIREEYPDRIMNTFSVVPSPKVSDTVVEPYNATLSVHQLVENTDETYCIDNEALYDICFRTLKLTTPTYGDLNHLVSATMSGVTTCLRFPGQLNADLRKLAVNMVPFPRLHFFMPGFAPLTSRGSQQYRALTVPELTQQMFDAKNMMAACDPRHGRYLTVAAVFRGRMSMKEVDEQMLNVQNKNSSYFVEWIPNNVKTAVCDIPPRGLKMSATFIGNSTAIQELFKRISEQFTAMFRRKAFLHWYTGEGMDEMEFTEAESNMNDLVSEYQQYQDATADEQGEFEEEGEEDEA
Procedure, shortened: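 Compound was added at reaction start at 20, 2.2 and 0.24 ppm from a 0.2 mM DMSO solution. The reaction was started at 37 °C and followed by absorbance at 340 nm. Paclitaxel served as positive control and DMSO as negative control.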

Structure (SMILES)	EC80 (Botrytis cinerea)	EC80 (Zymoseptoria tritici)	EC80 (Alternaria solani)	Activity (Tubulin (Sus scrofa))
Cc1nnc(Cl)c(-c2ncc(Cl)cc2Cl)c1-c1ccc(Cl)nc1	15 µg/mL (≈ 38.9 µM)	9 µg/mL (≈ 23.3 µM)	33 µg/mL (≈ 85.5 µM)	
CC(=O)O[C@H]1C(=O)[C@@]2(C)[C@H]([C@H](OC(=O)c3ccccc3)[C@]3(O)C[C@H](OC(=O)[C@H](O)[C@@H](NC(=O)c4ccccc4)c4ccccc4)C(C)=C1C3(C)C)[C@]1(OC(C)=O)CO[C@@H]1C[C@@H]2O				Active
CN(C)c1nnc(Cl)c(-c2c(F)cc(F)cc2F)c1-c1ccc(Cl)cc1	40 µg/mL (≈ 100 µM)	6 µg/mL (≈ 15.1 µM)	16 µg/mL (≈ 40.2 µM)	
Cc1nnc(Cl)c(-c2c(F)cccc2F)c1-c1ccc(Cl)nc1	78 µg/mL (≈ 221 µM)	60 µg/mL (≈ 170 µM)	54 µg/mL (≈ 153 µM)	
CSc1nnc(Cl)c(-c2c(F)cc(F)cc2F)c1-c1ccc(Cl)cc1	124 µg/mL (≈ 309 µM)	90 µg/mL (≈ 224 µM)	42 µg/mL (≈ 105 µM)	
Cc1nnc(Cl)c(-c2c(F)cc(F)cc2F)c1-c1ccc(Cl)cc1	6 µg/mL (≈ 16.3 µM)	2 µg/mL (≈ 5.42 µM)	2 µg/mL (≈ 5.42 µM)	
Cc1nnc(Cl)c(-c2c(F)cc(F)cc2F)c1-c1ccc2ccccc2n1	1 µg/mL (≈ 2.59 µM)	5 µg/mL (≈ 13 µM)	4 µg/mL (≈ 10.4 µM)	
Cc1nnc(O)c(-c2c(F)cc(F)cc2F)c1-c1ccc(Cl)cc1	> 200 µg/mL	> 200 µg/mL	> 200 µg/mL	
COc1cc(F)cc(F)c1-c1c(Cl)nnc(C)c1-c1ccc(Cl)nc1	> 200 µg/mL	95 µg/mL (≈ 249 µM)	17 µg/mL (≈ 44.5 µM)	
Cc1nnc(C)c(-c2c(F)cc(F)cc2F)c1-c1ccc(Cl)cc1	4 µg/mL (≈ 11.5 µM)	14 µg/mL (≈ 40.1 µM)	18 µg/mL (≈ 51.6 µM)	
COc1cc(F)c(-c2c(Cl)nnc(C)c2-c2ccc(Cl)nc2)c(F)c1	1 µg/mL (≈ 2.62 µM)	3 µg/mL (≈ 7.85 µM)	1 µg/mL (≈ 2.62 µM)	
Cc1nnc(Cl)c(-c2c(F)cc(F)cc2F)c1-c1ccc(Cl)nc1	1 µg/mL (≈ 2.7 µM)	1 µg/mL (≈ 2.7 µM)	2 µg/mL (≈ 5.4 µM)	
COc1cc(F)c(-c2c(Cl)nnc(C)c2-c2ccc(Cl)nc2)cc1F	23 µg/mL (≈ 60.2 µM)	46 µg/mL (≈ 120 µM)	19 µg/mL (≈ 49.7 µM)	
COc1nnc(C)c(-c2ccc(Cl)cc2)c1-c1c(F)cc(F)cc1F	97 µg/mL (≈ 266 µM)	53 µg/mL (≈ 145 µM)	57 µg/mL (≈ 156 µM)	
Fc1cc(F)c(-c2c(Cl)nnc(Cl)c2-c2ccc(Cl)cc2)c(F)c1	127 µg/mL (≈ 326 µM)	96 µg/mL (≈ 246 µM)	134 µg/mL (≈ 344 µM)	
Cc1nnc(F)c(-c2c(F)cc(F)cc2F)c1-c1ccc(Cl)cc1	8 µg/mL (≈ 22.7 µM)	191 µg/mL (≈ 542 µM)	17 µg/mL (≈ 48.2 µM)	
C#Cc1ccc(-c2c(C)nnc(Cl)c2-c2c(F)cc(F)cc2F)cc1	3 µg/mL (≈ 8.36 µM)	1 µg/mL (≈ 2.79 µM)	1 µg/mL (≈ 2.79 µM)	
COc1nnc(Cl)c(-c2c(F)cc(F)cc2F)c1-c1ccc(Cl)cc1	58 µg/mL (≈ 151 µM)	14 µg/mL (≈ 36.3 µM)	92 µg/mL (≈ 239 µM)	
Cc1nnc(Cl)c(-c2c(F)cc(F)cc2F)c1Cc1ccccc1	77 µg/mL (≈ 221 µM)	50 µg/mL (≈ 143 µM)	56 µg/mL (≈ 161 µM)	
Cc1nnc(Cl)c(-c2c(F)cc(F)cc2F)c1-c1ccc(Cl)s1	25 µg/mL (≈ 66.6 µM)	41 µg/mL (≈ 109 µM)	49 µg/mL (≈ 131 µM)	Active
